ChEMBL document CHEMBL4020840, “Synthesis and Biological Evaluation of Selenium-Containing 4-Anilinoquinazoline Derivatives as Novel Antimitotic Agents” (J Med Chem, 2018)
The source made the active and inactive calls. No cut-off for these calls is given here.

How the values were obtained:
[1] = system: A549; assay: Induction of apoptosis in human A549 cells assessed as downregulation of Bcl2 level at 2 to 4 nM after 24 to 48 hrs by Western blot method; type: functional, cell-based
In short: (§1)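 A549 seeded in 60 mm dishes at 5 × 10⁵ cells and treated for 24 or 48 h. Lysed in RIPA buffer on ice for 30 min and spun at 12 500g. Protein measured by BCA; 40 μg run on 8−12% SDS−PAGE and moved to nitrocellulose. Blocked in 5% milk, primary antibodies at 4 °C overnight, HRP secondary 2 h, ECL detection.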

[2] = system: A549; assay: Induction of apoptosis in human A549 cells assessed as upregulation of Bad level at 2 to 4 nM after 24 to 48 hrs by Western blot method; type: functional, cell-based; in short: as §1
[3] = system: HeLa; assay: Induction of morphological changes in human HeLa cells at 2 to 8 nM after 48 hrs by confocal microscopic method; type: functional, cell-based
In short: (§2)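 Human cancer cells were treated at the indicated concentrations, or 0.01% DMSO vehicle, for 48 h. Cells were then fixed and their morphology was examined by microscopy with a 20× objective.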

[4] = organism: Sus scrofa; assay: Inhibition of porcine brain tubulin polymerization measured every 60 secs for 90 mins by DAPI staining based fluorescence assay
In short: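 Purified tubulin was tested in a kit assay. Final buffer: 80 mM PIPES sesquisodium (pH 6.9), 2.0 mM MgCl₂, 0.5 mM EGTA, 1 mM GTP, 10.2% glycerol. Compound (0.1–10 μM) was prewarmed at 37 °C for 1 min before tubulin was added. DAPI reporter fluorescence (ex 340 / em 410 nm) was read every 60 s for 90 min. Area under the curve gave percent inhibition versus control and the IC50.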

[5] = system: HeLa; assay: Disruption of microtubule network in human HeLa cells at 4 to 8 nM after 12 hrs by Hoechst 33342 staining based laser scanning confocal microscopic method; type: cell-based
In short: (§3)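 A549 and HeLa cells at 3 × 10⁵ per confocal dish, grown 24 h, then exposed to compound (2, 4 or 8 nM) or 0.01% DMSO for 12 h. Fixed in 4% paraformaldehyde at 37 °C for 15 min, permeabilised with 0.5% Triton X-100, blocked with 10% goat serum. Stained with mouse anti-tubulin at 4 °C overnight, then Alexa-Fluor 488 secondary; Hoechst 33342 nuclear stain; confocal imaging.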

[6] = system: A549; assay: Disruption of microtubule network in human A549 cells at 2 nM after 12 hrs by Hoechst 33342 staining based laser scanning confocal microscopic method; type: cell-based; in short: as §3
[7] = system: HeLa; assay: Disruption of microtubule network in human HeLa cells at 2 nM after 12 hrs by Hoechst 33342 staining based laser scanning confocal microscopic method; type: cell-based; in short: as §3
[8] = system: A549; assay: Induction of mitochondrial membrane disruption in human A549 cells at 2 to 8 nM after 48 hrs by JC1/Hoechst 33342 staining based flow cytometry; type: functional, cell-based
[9] = system: A549; assay: Induction of ROS generation in human A549 cells at 2 to 8 nM after 12 hrs by DCFH-DA staining based fluorescence microscopic method; type: functional, cell-based
In short: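 A549 plated at 3 × 10⁵ cells/well and grown 24 h, then exposed to compound (2, 4, 8 nM) for 12 h. Loaded with DCFH-DA in fresh medium at 37 °C for 30 min and washed three times with PBS. DCF fluorescence read at excitation 488 and emission 525 nm. Images taken after Hoechst 33342 nuclear staining.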

[10] = system: A549; assay: Antimigratory activity against human A549 cells assessed as suppression of wound healing at 4 nM after 24 hrs by phase contrast microscopic method; type: functional, cell-based
In short: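 Scratch wound assay: A549 plated at 5 × 10⁴ cells/dish and grown 24 h before scraping with a 10 μL tip. Medium then swapped to serum-free DMEM containing compound (4 nM) for 24 h. After a PBS wash, wound images taken at 0 and 24 h; at least three independent experiments.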

[11] = system: A549; assay: Cell cycle arrest in human A549 cells assessed as accumulation at G2/M phase up to 24 hrs by propidium iodide staining based flow cytometry; type: functional
In short: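 A549 seeded in six-well plates at 3 × 10⁵ cells/well and treated for 12 or 24 h; vehicle 0.01% DMSO. Cells fixed overnight in ice-cold 70% ethanol, treated with RNase A at 37 °C for 30 min, then stained with PI at 4 °C for 30 min. About 10 000 events acquired by flow cytometry at 488 nm; three experiments.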

[12] = system: A549; assay: Induction of apoptosis in human A549 cells assessed as upregulation of Bax level at 2 to 4 nM after 24 to 48 hrs by Western blot method; type: functional, cell-based; in short: as §1
[13] = system: MGC-803; assay: Induction of morphological changes in human MGC803 cells at 2 to 8 nM after 48 hrs by confocal microscopic method; type: functional, cell-based; in short: as §2
[14] = system: A549; assay: Disruption of microtubule network in human A549 cells at 4 to 8 nM after 12 hrs by Hoechst 33342 staining based laser scanning confocal microscopic method; type: cell-based; in short: as §3
[15] = system: MCF7; assay: Induction of morphological changes in human MCF7 cells at 2 to 8 nM after 48 hrs by confocal microscopic method; type: functional, cell-based; in short: as §2
[16] = system: A549; assay: Antitumor activity against human A549 cells xenografted in Balb/c mouse assessed as tumor growth inhibition at 30 mg/kg, ip treated once in 2 days for 10 days relative to control; type: functional; conditions: read-out: TGI
In short: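 Male BALB/c nude mice, 5 weeks old, 18−20 g. Right flank injected sc with 0.1 mL of 1 × 10⁷ cells/mL log-phase A549 in FBS-free DMEM. At ~100 mm³, randomised into groups of 5 and dosed ip every 2 days; vehicle controls got equal volume. Tumour volume (0.5 × length × width²) and body weight recorded every 2 days.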

SMILES | Activity [1] | Activity [2] | Activity [3] | inhibition [4] | Activity [5] | Activity [6] | Activity [7] | Activity [8] | Activity [9] | Activity [10] | Activity [11] | Activity [12] | Activity [13] | Activity [14] | Activity [15] | inhibition in vivo at 30 mg/kg [16]
C[Se]c1ccc(N(C)c2nc(C)nc3ccccc23)cc1 | Active | Active | Active | Dose-dependent effect | Active | inactive | inactive | Active | Active | Active | Dose-dependent effect | Active | Active | Active | Active | 
COc1ccc(/C=C\c2cc(OC)c(OC)c(OC)c2)cc1OP(=O)(O)O [FOSBRETABULIN] |  |  |  |  |  |  |  |  |  |  |  |  |  |  |  | 56.6%
